Measured values collected from several papers.
Lines come from different studies, so protocols differ.
GAK: Cyclin-G-associated kinase (GAK, Homo sapiens, UniProt O14976)
AMY2: Pancreatic alpha-amylase (AMY2, Sus scrofa, UniProt P00690)
PADI3: Protein-arginine deiminase type-3 (PADI3, Homo sapiens, UniProt Q9ULW8)
Maoa: Amine oxidase [flavin-containing] A (Maoa, Rattus norvegicus, UniProt P21396)
KRAS G12C: GTPase KRas (KRAS, Homo sapiens, UniProt P01116, G12C)
RIPK1: Receptor-interacting serine/threonine-protein kinase 1 (RIPK1, Homo sapiens, UniProt Q13546)

| SMILES | target | assay | conditions | quantity | value |
| --- | --- | --- | --- | --- | --- |
| COc1ccc(Nc2ccnc3ccc(C(F)(F)F)cc23)cc1OC | GAK | thermal stability, DSF | 10 µM | ΔTm | 3.4 °C |
| Cc1noc(NS(=O)(=O)c2ccc(N=NN(O)c3ccccc3)cc2)c1C | AMY2 | enzyme activity, inhibitor | 240 µg/mL | inhibition | 63.2% |
| CC(C)(C)n1nnc([C@H](CCCNC(=N)CCl)NC(=O)c2ccc(-c3ccccc3)cc2)n1 | PADI3 | enzyme activity, inhibitor |  | kinact/KI | 82.3 M⁻¹ s⁻¹ |
| CCN(O)N=Nc1ccc(S(=O)(=O)Nc2cc(C)on2)cc1 | AMY2 | enzyme activity, inhibitor | 20 µg/mL | inhibition | 26.3% |
| N=C(CCl)NCCC[C@H](NC(=O)c1ccccc1C(=O)O)c1nn[nH]n1 | PADI3 | enzyme activity, inhibitor |  | kinact/KI | 207 M⁻¹ s⁻¹ |
| FC(F)(F)c1ccc2nccc(Nc3cccc(Br)c3)c2c1 | GAK | thermal stability, DSF | 10 µM | ΔTm | 3.8 °C |
| CCCN(O)N=Nc1ccc(S(=O)(=O)Nc2onc(C)c2C)cc1 | AMY2 | enzyme activity, inhibitor | 20 µg/mL | inhibition | 26.3% |
| N=C(CCl)NCCC[C@H](NC(=O)c1ccc(-c2ccccc2)cc1)c1nn[nH]n1 | PADI3 | enzyme activity, inhibitor |  | kinact/KI | 131 M⁻¹ s⁻¹ |
| NCc1ccc(C(F)(F)F)cc1 | Maoa | enzyme activity, substrate | pH 7.5 | Km | 194 µM |
| O=C1O[C@H]2[C@@H]3OC(=O)c4cc(O)c(O)c(O)c4-c4c(O)c(O)c5oc(=O)c6c(c(O)c(O)c7oc(=O)c4c5c76)-c4c(cc(O)c(O)c4O)C(=O)OC[C@H]3OC(O)[C@@H]2OC(=O)c2cc(O)c(O)c(O)c2-c2c1cc(O)c(O)c2O (mixture of isomers) | Genome polyprotein, protease (Hepatitis C virus genotype 1b, UniProt Q9WMX2) | enzyme activity, inhibitor, fluorescence |  | IC90 | ~2500 nM |
| CCCN(O)N=Nc1ccc(S(=O)(=O)Nc2cc(C)on2)cc1 | AMY2 | enzyme activity, inhibitor | 20 µg/mL | inhibition | 10.5% |
| C=CC(=O)N1CCN(c2cccc(-c3noc([C@@]4(C)CCCc5sc(N)c(C#N)c54)n3)c2)CC1 | KRAS G12C | cell-free assay, inhibitor |  | kinact | 8.33e-05 s⁻¹ |
| CC(C)(C)n1nnc([C@H](CCCNC(=N)CCl)NC(=O)c2ccccc2)n1 | PADI3 | enzyme activity, inhibitor |  | kinact/KI | 7.67 M⁻¹ s⁻¹ |
| COc1cc(C=Cc2cc(-c3ccccc3)nc(O)n2)ccc1O | AMY2 | enzyme activity, inhibitor, absorbance | 5 µg/mL | inhibition | 76.3% |
| CC(C)(C)n1nnc([C@H](CCCNC(=N)CF)NC(=O)c2ccccc2C(=O)O)n1 | PADI3 | enzyme activity, inhibitor |  | kinact/KI | 261 M⁻¹ s⁻¹ |
| CCCOc1ccc(OC)c(F)c1C(=O)c1ccc(C(=O)N[C@@H]2CNC[C@H]2NC(=O)c2ccc3[nH]ncc3c2)cc1 | Serine/threonine-protein kinase MRCK beta (CDC42BPB, Homo sapiens, UniProt Q9Y5S2) | enzyme activity, inhibitor | 0.5 µM | remaining activity | 9% |
| Cc1noc(NS(=O)(=O)c2ccc(N=NN(C)O)cc2)c1C | AMY2 | enzyme activity, inhibitor | 20 µg/mL | inhibition | 21.1% |
| FC(F)(F)c1ccc2nccc(Nc3ccc4c(c3)OCCO4)c2c1 | GAK | thermal stability, DSF | 10 µM | ΔTm | 1.5 °C |
| CN1CCN(C(=O)c2ccc3cc(CCNc4ccnc5ccc(C#N)cc45)ccc3c2)CC1 | Cyclin-dependent kinase 19, with cyclin C (CDK19, Homo sapiens, UniProt Q9BWU1) | binding, TR-FRET |  | kon | 939000 M⁻¹ s⁻¹ |
| CN1CCC2(CC1)NC(=O)c1c(c3ccc(Cl)c(Cl)c3n1C)C2C#N (racemic) | Serine/threonine-protein kinase DCLK1 (DCLK1, Homo sapiens, UniProt O15075) | thermal stability, DSF | 10 µM | ΔTm | -0.1 °C |

| SMILES | target | assay | conditions | quantity | value |
| --- | --- | --- | --- | --- | --- |
| Fc1cc(Nc2ccnc3ccc(C(F)(F)F)cc23)ccc1Cl | GAK | thermal stability, DSF | 10 µM | ΔTm | 4.5 °C |
| Nc1ncnc2occ(-c3ccc(NC(=O)Nc4cc(C(F)(F)F)ccc4F)cc3)c12 | GAK | cell-free assay, inhibitor | 20 µM | remaining signal | 41% |
| COc1cc(C=CC(=O)CC(c2ccc([N+](=O)[O-])cc2)n2ccnc2)ccc1O (stereo not shown) | AMY2 | enzyme activity, inhibitor, absorbance | 1.25 µg/mL | inhibition | 52.7% |
| Cc1ccc(C(=O)NCc2ccsc2)cc1C#Cc1cn(C(C)C)c2ncnc(N)c12 | RIPK1 | enzyme activity, inhibitor | 1 µM | activity vs control | 30% |
| Cc1ccc(C(=O)Nc2ccc(CN3CCN(C)CC3)c(C(F)(F)F)c2)cc1C#Cc1cnc2cccnn12 | GAK | enzyme activity, inhibitor | 23.5 nM | remaining activity | 73% |
| C=CC(=O)Nc1ccc(-c2noc([C@@]3(C)CCCc4sc(N)c(C#N)c43)n2)cc1 | KRAS G12C | cell-free assay |  | kinact | 0.00011 s⁻¹ |
| N#Cc1ccccc1Nc1ccnc2ccc(C(F)(F)F)cc12 | GAK | thermal stability, DSF | 10 µM | ΔTm | 0.6 °C |
| NCc1ccc(F)cc1 | Maoa | enzyme activity, substrate | pH 7.5 | Km | 174 µM |
| COc1cc(Nc2cnc(C#N)c(O[C@H](C)CN(C)C)n2)ncc1-c1cnn(C)c1 | Eukaryotic translation initiation factor 2-alpha kinase 3 (EIF2AK3, Homo sapiens, UniProt Q9NZJ5) | enzyme activity, inhibitor, radiometric | 10 µM | remaining activity | 93% |
| Cc1cc(NS(=O)(=O)c2ccc(N=NN(O)c3ccccc3)cc2)no1 | AMY2 | enzyme activity, inhibitor | 300 µg/mL | inhibition | 73.7% |
| COc1cc(Cl)c(C(=O)N[C@@H](CN[C@H]2CC[C@@H](N)CC2)Cc2ccc(C#N)cc2)cc1-c1ccc(CN[C@H](C)c2ccc(C)cc2)o1 | RIPK1 | enzyme activity, inhibitor | 1 µM | remaining activity | 96% |
| Cc1cccc(N(O)N=Nc2ccc(S(=O)(=O)Nc3onc(C)c3C)cc2)c1 | AMY2 | enzyme activity, inhibitor | 120 µg/mL | inhibition | 31.6% |
| CS(=O)(=O)c1cccc(Nc2ccnc3ccc(C(F)(F)F)cc23)c1 | GAK | thermal stability, DSF | 10 µM | ΔTm | 0.3 °C |
| Cc1cccc(N(O)N=Nc2ccc(S(=O)(=O)Nc3nccs3)cc2)c1 | AMY2 | enzyme activity, inhibitor | 60 µg/mL | inhibition | 21.1% |
| COc1cc(C=Cc2cc(-c3ccc(N(C)C)cc3)nc(O)n2)ccc1O | AMY2 | enzyme activity, inhibitor, absorbance | 5 µg/mL | inhibition | 72.4% |
| O=C(O)CCC(=O)C(=O)O | Lysine-specific demethylase 4D (KDM4D, Homo sapiens, UniProt Q6B0I6) | enzyme activity, substrate |  | Km | 6.9 µM |
| COc1cc(Nc2ccnc3ccc(C(C)(C)C)cc23)cc(OC)c1OC | GAK | thermal stability, DSF | 10 µM | ΔTm | 5.2 °C |
| C=CC(=O)Nc1cccc(-c2noc([C@@]3(C)CCCc4sc(N)c(C#N)c43)n2)c1 | KRAS G12C | cell-free assay |  | kinact | 0.000185 s⁻¹ |
| COc1cc2nccc(Nc3cccc(C(C)=O)c3)c2cc1OC | GAK | thermal stability, DSF | 10 µM | ΔTm | 1.3 °C |
| N=C(CF)NCCC[C@H](NC(=O)c1ccccc1C(=O)O)c1nn[nH]n1 | PADI3 | enzyme activity, inhibitor |  | kinact/KI | 63.3 M⁻¹ s⁻¹ |
